Source: PubChem BioAssay (several laboratories)
GC-A act: GC-A stimulated cGMP production enhancers – HEK293 GC-A cells, cGMP TR-FRET, EC30 ANP, primary screen | 0% at EC30 ANP, 100% saturating ANP | Atrial natriuretic peptide receptor 1 (Homo sapiens), P16066 | actives 0.14% (n = 370,000) | AID 1671463, 2021 | activation, % at 10 µM; in the data active = activation above about 40%
JMJD2C inh: inhibitors of GASC-1 histone demethylase, primary screen, biochemical, fluorescence, DELFIA europium; Lysine-specific demethylase 4C (Homo sapiens), Q9H3R0; GST-JMJD2C(1-420) H3K9me3 demethylation; inhibition, % at 2.35 µM; actives 0.069% (n = 330,000); AID 2099, 2009;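 active = more than half of a compound's replicate wells show inhibition beyond 50%, single wells judged on their own value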;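 note: signal counts dimethyl H3K9 product captured on neutravidin plate; 0% = median of DMSO wells and 100% = 0.3 times that DMSO median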
Target sequence (Q9H3R0 1-420 limits assumed): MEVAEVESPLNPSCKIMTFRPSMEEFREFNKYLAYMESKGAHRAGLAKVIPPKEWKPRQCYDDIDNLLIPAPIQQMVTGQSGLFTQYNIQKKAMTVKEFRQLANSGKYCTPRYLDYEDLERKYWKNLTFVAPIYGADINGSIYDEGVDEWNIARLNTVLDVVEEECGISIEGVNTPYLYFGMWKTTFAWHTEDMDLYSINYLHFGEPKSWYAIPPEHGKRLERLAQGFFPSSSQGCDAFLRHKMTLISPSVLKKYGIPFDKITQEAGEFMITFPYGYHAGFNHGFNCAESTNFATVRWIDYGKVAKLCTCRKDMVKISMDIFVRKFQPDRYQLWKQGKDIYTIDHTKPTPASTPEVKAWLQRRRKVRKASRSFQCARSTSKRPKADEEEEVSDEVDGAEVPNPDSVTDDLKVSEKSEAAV
NPR2 activator: human GC-B receptor activators, primary screen, HEK293 GC-B cells, cGMP TR-FRET, EC30 CNP; Atrial natriuretic peptide receptor 2 (Homo sapiens), P20594; actives 0.11% (n = 370,000); activation, % at 10 µM; 0% at EC30 CNP, 100% saturating CNP;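 active = activation at 10 µM reaching about 35% in either raw or pattern-adjusted values, limit read from the data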
aDG glyco act: activators of alpha-DG glycosylation, primary screen, uHTS, Pro5-aDG cells, AlphaScreen. alpha-DG glycosylation AlphaScreen (IIH6); 0% Pro5, 100% B10-LARGE cell signal. activation, % at 10 µM. actives 0.22% (n = 360,000). AID 624168, 2012;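 active = activation of at least 8% versus controls, or a plate z-score of at least 8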;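 note: Pro5 are CHO cells carrying HIG-tagged alpha-DG that lacks glycosylation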
GRIN3A LBD mod: binders of NR3A ligand-binding domain, primary screen, biophysical, differential scanning fluorimetry, uHTS | Glutamate receptor ionotropic, NMDA 3A (GRIN3A) ligand-binding domain | AID 1259313, 2017 | actives 2.5% (n = 340,000) | NR3A LBD differential scanning fluorimetry, Tm shift; 0% = protein alone, 100% = glycine-bound protein | Tm shift relative to glycine control, % at 25 µM;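 active = melting temperature shift of at least 10% of the positive control shift, at one fixed dose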
Lipid droplet: inhibitors of hepatocyte lipid droplet formation, primary screen, imaging, high-throughput imaging, BODIPY stain; inhibition, % at 6.5 µM; actives 0.4% (n = 240,000); AML12 mouse hepatocytes, oleate lipid droplets;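 active = lipid droplet intensity inhibited by at least 50%, with more than 500 cells counted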
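System: AML12 hepatocytes (mouse). Probe or stimulus: oleic acid at 100 µM to induce lipid droplet formation. Times: overnight treatment with compound plus oleate. Detection: Image-based BODIPY and DAPI two-channel analysis. Evaluation: percent inhibition of filter-corrected integrated lipid droplet intensity per well.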
* = called active by the depositor; ? = inconclusive; . = no result shown. Compounds with a hit are over-represented: about 3% of the library has one in this group of screens.

SMILES | GC-A act | JMJD2C inh | NPR2 activator | aDG glyco act | GRIN3A LBD mod | Lipid droplet
Cc1ccccc1CN1CCCCC(NC(=O)c2ccccc2C(F)(F)F)C1=O (stereo not drawn) | 4 | . | 6 | . | . | .
O=C(NC(c1ccccc1)c1c(O)ccc2ccccc12)c1ccccc1Cl (stereo not drawn) | -7 | 2 | -11 | 0 | 11* | .
COc1ccc(-c2ccc(-c3noc(C)n3)c(OC)n2)cc1 | 1 | -19 | -6 | 0 | 1 | 10
CC(=O)NC12CC3CC(C1)CC(C(=O)Nc1nc4ccc(F)cc4s1)(C3)C2 | 43* | 7 | -1 | 0 | -3 | 2
CC(=O)NC(C(=O)N1CCC(c2nc3ccccc3s2)CC1)C(C)C (stereo not drawn) | 2 | 19 | -1 | 1 | 1 | -7
Cn1cccc1-c1cc(C(=O)N/N=C/c2ccc(F)cc2)[nH]n1 | 0 | 4 | -1 | 0 | 9 | ?
COC(=O)[C@]12C[C@H](CC(=O)NCc3cccc4ccccc34)C(=O)N(Cc3ccco3)C1=C[C@H](C(C)C)O[C@@H]2C1CC1 | -5 | . | -8 | . | . | .
OC[C@H]1O[C@@](CO)(O[C@H]2O[C@H](CO)[C@@H](O)[C@H](O)[C@H]2O)[C@@H](O[C@H]2O[C@H](CO)[C@@H](O)[C@H](O)[C@H]2O)[C@@H]1O | 7 | . | -5 | 0 | 1 | .
COC(=O)[C@]12C[C@H](CC(=O)N3CCSCC3)C(=O)N(Cc3cccc4ccccc34)C1=C[C@H](C(C)(C)C)O[C@@H]2C | -4 | . | -7 | . | . | .
Cc1cc(C(=O)NC2CC(C)(C)Cc3c2cnn3-c2cccc(F)c2)n(C)n1 (stereo not drawn) | -1 | -6 | -3 | 0 | -1 | -7
CCCN(CCC)Cc1c(C(=O)N/N=C/c2c[nH]c3ccccc23)nnn1-c1nonc1N | -4 | 21 | 2 | 0 | 22* | -3
COCCCNC(=O)C[C@@H]1C(=O)N2CCCC3=C2[C@@]1(C(=O)OC)CCCC3 | 2 | . | -2 | . | . | .
Cc1cc(O)c(NC(=S)NC(=O)c2ccc(-c3ccc(Cl)cc3)o2)cc1C | -2 | -14 | -2 | 0 | 30* | 16
Cc1cc(Nc2ccccc2)nn1C(=O)c1ccc([N+](=O)[O-])cc1 | 0 | 2 | -16 | 0 | 40* | 8
Cc1ccc2nc(SC(C(=O)Nc3ccc(F)cc3)c3ccccc3)[nH]c2c1 (stereo not drawn) | -2 | -4 | 0 | 1 | 16* | -27
CCC(=O)N1CCc2cc(Br)c(S(=O)(=O)NCCCN(CC)Cc3ccccc3)cc21 | -1 | . | -7 | . | . | .
C[C@@H]1CN([C@H](C)CO)C(=O)c2cc(NC(=O)Nc3ccc(F)cc3)ccc2O[C@H]1CN(C)C(=O)Nc1ccc(C(F)(F)F)cc1 | . | 8 | . | 0 | 9 | .
COCC(=O)N1[C@H](CO)[C@@H](c2ccc(-c3cccnc3)cc2)[C@H]1CN(C)S(=O)(=O)c1ccccc1[N+](=O)[O-] | 0 | . | -10 | . | . | .
C[C@H](CO)N1C[C@H](C)[C@@H](CN(C)C(=O)NC2CCCCC2)Oc2ccc(NC(=O)CCC(F)(F)F)cc2C1=O | 2 | . | 2 | 0 | 0 | .
Fc1ccc(CCNC(=S)Nc2ccc(F)c(Cl)c2)cc1 | 4 | -16 | 0 | 3 | 35* | -28
Oc1ccc(Cl)cc1C1=NNC(c2ccc(Cl)cc2)C1 (stereo not drawn) | 6 | -2 | -3 | 0 | 11* | -3
Cc1ccc(NC(=S)N/N=C/c2c(C)[nH]c3ccccc23)cc1 | 2 | 1 | -5 | 0 | 22* | 38
C=CCn1c(=O)n(CC=C)c(=O)n(CC=C)c1=O | 3 | . | -6 | . | . | .
CC(=O)c1c2c3c(cccc3n(C)c1=O)C(=O)c1ccccc1-2 | . | -4 | . | . | -1 | -3
O=C(Oc1cccc(NC(=O)c2ccco2)c1)c1cccc(S(=O)(=O)N2CCCC2)c1 | 2 | 52* | -2 | 0 | -6 | -10
COc1cccc(OCc2cc(C(=O)N3CCN(C)C(c4ccccc4)C3)no2)c1 (stereo not drawn) | . | -17 | . | 0 | 0 | 8
O=C1CCC[C@H]2C[C@H](NCc3cccc(I)c3)CC[C@]23CCCN13 | -2 | . | -5 | . | . | .
